The subject of assay [1] is NCI-H460. As to the kind of experiment: Cytotoxicity against human NCI-H460 cells after 48 hrs by MTT assay. It is filed as functional, cell-based. Particulars: NCI-H460, 48 h. The essentials:
(§1)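 MCF-7, NCI-H460 and SF-268 cells were exposed to serial dilutions for 48 h in RPMI 1640 with 10% fetal bovine serum. Viability was read by MTT colorimetric assay, and IC50 was taken as the concentration giving 50% inhibition of proliferation/survival.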
(In general: Formazan colour is commonly taken as a measure of viable cells.)

Assay [2] concerns MCF7. As to the kind of experiment: Cytotoxicity against human MCF7 cells after 48 hrs by MTT assay. It counts as functional, cell-based. Particulars: MCF7, 48 h. The essentials:
as §1

Assay [3] deals with SF-268. In words: Cytotoxicity against human SF268 cells after 48 hrs by MTT assay. It counts as functional, cell-based. Particulars: SF-268, 48 h. The essentials:
as §1

Assay [4] relates to NCI-H460. In words: Cell cycle arrest in human NCI-H460 cells assessed as accumulation at S phase at 3 uM by flow cytometry.
The test system of assay [5] is NCI-H460. As to the kind of experiment: Cell cycle arrest in human NCI-H460 cells assessed as accumulation at G1 phase at 3 uM by flow cytometry.
Assay [6] relates to NCI-H460. As to the kind of experiment: Cell cycle arrest in human NCI-H460 cells assessed as accumulation at G2/M phase at 3 uM by flow cytometry. A general note: Flow cytometry measures light scatter and fluorescence of single cells or particles in a stream.
The test system of assay [7] is NCI-H460. As to the kind of experiment: Cell cycle arrest in human NCI-H460 cells assessed as accumulation at G1 phase at 10 ug/mL by flow cytometry. It counts as functional. The essentials:
(§2)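 NCI-H460 cells taken at 75-85% confluency, seeded at 2.5 × 10^5 cells per 60 mm dish and left to reattach overnight. Treated overnight in complete RPMI 1640 at 10 µg/mL final (test agents) or 0.1 µM final (positive control), with DMSO ≤0.1 vol %. Harvested by trypsin, PBS-rinsed, resuspended in Krishan's buffer, then DNA-content flow cytometry gave G1/S/G2/M percentages.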

The test system of assay [8] is NCI-H460. As to the kind of experiment: Cell cycle arrest in human NCI-H460 cells assessed as accumulation at S phase at 10 ug/mL by flow cytometry. It is filed as functional. The essentials:
as §2

Assay [9] concerns NCI-H460. As to the kind of experiment: Cell cycle arrest in human NCI-H460 cells assessed as accumulation at G2/M phase at 10 ug/mL by flow cytometry. It is filed as functional. Summed up: as §2
The test system of assay [10] is NCI-H460. In words: Cell cycle arrest in human NCI-H460 cells assessed as accumulation at G1 phase at 0.1 uM by flow cytometry. It is filed as functional. Summed up:
as §2

Assay [11] has as its system NCI-H460. In words: Cell cycle arrest in human NCI-H460 cells assessed as accumulation at S phase at 0.1 uM by flow cytometry. It counts as functional. Summed up:
as §2

Assay [12] relates to NCI-H460. In words: Cell cycle arrest in human NCI-H460 cells assessed as accumulation at G2/M phase at 0.1 uM by flow cytometry. It is filed as functional. Summed up:
as §2

The subject of assay [13] is NCI-H460. As to the kind of experiment: Cytotoxicity against human NCI-H460 cells at 10 ug/mL after 48 hrs by MTT assay. It is filed as functional, cell-based.
Assay [14] concerns MCF7. In words: Cytotoxicity against human MCF7 cells at 10 ug/mL after 48 hrs by MTT assay. It is filed as functional, cell-based.
Assay [15] deals with SF-268. In words: Cytotoxicity against human SF268 cells at 10 ug/mL after 48 hrs by MTT assay. It is filed as functional, cell-based.

SMILES strings stand for the structures. Active and inactive are the calls of the source. The calls are words filed in the database; no cut-off is given here.

As a reminder, the IC50 is the concentration at which inhibition is half-maximal. As for `COC1=C(c2c[nH]c3ccccc23)C(=O)C(OC)=C(c2c[nH]c3ccccc23)C1=O` [ASTERRIQUINONE D], the IC50 in assay [1] is 19.9 µM; in assay [2], 17.7 µM; in assay [3], 15.8 µM.

Regarding `C=C1C(=O)C[C@H]2[C@@H]3CC[C@H](C(=O)OC)[C@]12CC3(C)C`, the IC50 is 9.4 µM in [1], 16.7 µM in assay [2] and 10.2 µM in assay [3].

Consider `C=CC(C)(C)c1[nH]c2ccccc2c1C1=C(OC)C(=O)C(c2c[nH]c3ccccc23)=C(OC)C1=O`, for which the IC50 in [1] turned out to be 24.2 µM; in [2], 4.1 µM; in assay [3] it was 25.7 µM.

With `COC(=O)Nc1nc2cc(C(=O)c3cccs3)ccc2[nH]1` [NOCODAZOLE], the Activity is 6.9% in [4], 13% in [5] and 80.1% in assay [6].

For `CC1(C)C[C@]23[C@@H](C(=O)O)CC[C@H]1[C@@H]2CC(=O)[C@@H]3CO`, the results for the IC50 in [1], in assay [2] and in assay [3] were 14.5 µM, 16.5 µM and 7.8 µM, respectively.

Consider `COC1=C(c2ccccc2)C(=O)C(OC)=C(c2ccccc2)C1=O` [BETULINAN A], for which the IC50 came to 58.4 µM in [1], 8.7 µM in [2] and 28 µM in assay [3].

With `C=C1C(=O)C[C@H]2[C@@H]3CC[C@H](C(=O)O)[C@]12CC3(C)C`, the IC50 in assay [1] amounted to 10.6 µM; in assay [2] it was 24.1 µM; in [3], 14.7 µM. The Activity is recorded as 40.7% in assay [7], 16% in [8] and 43.7% in assay [9].

Turning to `COC[C@H]1C(=O)C[C@H]2[C@@H]3CC[C@H](C(=O)O)[C@]12CC3(C)C`, the IC50 came out at 19.4 µM in assay [1], 20.6 µM in [2] and 21.4 µM in [3]. The Activity was 44.3% in assay [7], 21.4% in assay [8] and 34.3% in assay [9].

As for `CC1(C)C[C@]23[C@@H]4COC(=O)[C@H]2CC[C@H]1[C@@H]3CC4=O` [QUADRONE], the IC50 came out at 12.4 µM in assay [1], 14.3 µM in assay [2] and 16.9 µM in assay [3]. For the same compound, the Activity was 38.8% in assay [7], 6.3% in assay [8] and 54.8% in assay [9].

As to `COC(=O)C1(c2c[nH]c3ccccc23)C(=O)C(OC)=C(c2c[nH]c3ccccc23)C1=O` (stereo unspecified) [ASTERREDIONE], the IC50 was found to be 17.4 µM in [1], 25.2 µM in assay [2] and 20.7 µM in [3].

In turn, `CC(=O)O[C@H]1C(=O)[C@@]2(C)[C@H]([C@H](OC(=O)c3ccccc3)[C@]3(O)C[C@H](OC(=O)[C@H](O)[C@@H](NC(=O)c4ccccc4)c4ccccc4)C(C)=C1C3(C)C)[C@]1(OC(C)=O)CO[C@@H]1C[C@@H]2O` [PACLITAXEL] displayed an IC50 in assay [2] of 0.0112 µM. Moreover, the values for the Activity in assay [10], in [11] and in assay [12] were 15.5%, 14% and 70.5%, respectively.

Regarding `CC1C(=O)C[C@H]2[C@@H]3CC[C@H](C(=O)O)[C@]12CC3(C)C` (stereo partly specified), the outcome in [13], in assay [14] and in assay [15] was inactive.

Source of the values: ChEMBL document CHEMBL1147262, “Cytotoxic constituents of Aspergillus terreus from the rhizosphere of Opuntia versicolor of the Sonoran Desert” (J Nat Prod, 2003).
